Experimental data from ChEMBL document CHEMBL1133430, “8-Methylureido-4,5-dihydro-4-oxo-10H-imidazo[1,2-a]indeno[1,2-e]pyrazines: highly potent in vivo AMPA antagonists” (Bioorg Med Chem Lett, 2000).

Assays:
[1] = target: Glutamate receptor ionotropic, AMPA (Rattus norvegicus, UniProt P19490+P19491+P19492+P19493); assay: The compound was tested for its affinity for Ionotropic glutamate receptor AMPA in in vitro binding assay on rat cortical membrane preparations using [3H]AMPA as ligand
[2] = target: Glutamate NMDA receptor; assay: In vitro affinity for N-methyl-D-aspartate glutamate receptor 1 using [3H]5,7-dichlorokynurenate([3H]-DCKA) as ligand; assay type: protein-complex assay
Outline: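 Competition binding on rat cerebral cortex membranes at the NMDA receptor glycine site. IC50 is the mean of at least three determinations, each using at least three test concentrations run in triplicate.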

[3] = tested on: Mus musculus; assay: Tested in vivo as the dose which protected 50% of the animals from a tonic convulsion (six male CDI mice/dose of compound) after intraperitoneal administration in DBA test; assay type: functional
Outline: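 Audiogenic seizure test in DBA/2 mice. Compound given ip in 1% Tween-80 in water, 30 min before the sound challenge. Six mice per dose, three doses plus a vehicle-treated group.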

[4] = tested on: Mus musculus; assay: Tested in vivo as the dose which protected 50% of the animals from a tonic convulsion (six male CDI mice/dose of compound) after intraperitoneal administration in MES test; assay type: functional
Outline: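 Maximal electroshock (MES) convulsions in male CD1 mice. Compound given ip in 1% Tween-80 in water, 30 min before challenge. Six mice per dose, at least three doses plus a vehicle-alone group. ED50 (mg/kg) is the dose protecting 50% of animals from tonic convulsion.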

[5] = species on record: Rattus norvegicus; assay: The compound was tested for its inhibition of currents generated by 50 uM Kainate in Xenopus oocytes injected with rat brain mRNA; assay type: functional
Outline: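 Xenopus oocytes injected with rat brain mRNA; AMPA receptor currents evoked by a submaximal kainate concentration, recorded electrophysiologically. Drug stocks in water or DMSO, diluted into recording medium. IC50 obtained by nonlinear least-squares fit to a sigmoidal equation.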

[6] = tested on: Mus musculus; assay: Tested in vivo as the dose which protected 50% of the animals from a tonic convulsion (six male CDI mice/dose of compound) after intravenous administration in MES test; assay type: functional
Outline: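 Maximal electroshock (MES) convulsions in male CD1 mice. Compound given iv in saline, 5 min before challenge. Six mice per dose, at least three doses plus a vehicle-alone group. ED50 (mg/kg) is the dose protecting 50% of animals from tonic convulsion.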

[7] = tested on: Mus musculus; assay: Tested in vivo as the dose which protected 50% of the animals from a tonic convulsion (six male CDI mice/dose of compound) after subcutaneous administration in MES test; assay type: functional; details: sc
Outline: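 Maximal electroshock (MES) convulsions in male CD1 mice. Compound given sc in 1% Tween-80 in water, 30 min before challenge. Six mice per dose, at least three doses plus a vehicle-alone group. ED50 (mg/kg) is the dose protecting 50% of animals from tonic convulsion.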

[8] = Mus musculus, ip, read-out: ED50

| IC50 [1] | IC50 [2] | SMILES | further results |
| --- | --- | --- | --- |
| 3000 nM | 180 nM | Oc1nc2c(n3ccnc13)Cc1ccc(Cl)cc1-2 | – |
| 100000 nM | > 100000 nM | Oc1nc2c(n3ccnc13)Cc1cc(-n3ccnc3)ccc1-2 | – |
| 39 nM | – | CNC(=O)Nc1ccc2c(c1)C(CC(=O)O)c1c-2nc(O)c2nccn12 (stereo in doubt; (-)-3) | ED50 [3]: 4.4 mg/kg; ED50 [4]: 7 mg/kg; IC50 [5]: 6.7 nM |
| 1250 nM | > 100000 nM | NC(=O)Nc1ccc2c(c1)Cc1c-2nc(O)c2nccn12 | – |
| 37 nM | 100000 nM | CN(C)C(=O)Nc1ccc2c(c1)Cc1c-2nc(O)c2nccn12 | – |
| 4 nM | 10000 nM | CNC(=O)Nc1ccc2c(c1)C(CC(=O)O)c1c-2nc(O)c2nccn12 (single isomer, unassigned; (+)) | ED50 [3]: 0.9 mg/kg; ED50 [4]: 1 mg/kg; IC50 [5]: 2 nM |
| – | – | Oc1nc2c(n3ccnc13)Cc1ccccc1-2 | ED50 ([4]; ip): 62 mg/kg; Kb ([5]; Rattus norvegicus): 1.8 nM |
| 2000 nM | > 100000 nM | Oc1nc2c(n3ccnc13)Cc1cc(Br)ccc1-2 | – |
| 16000 nM | > 100000 nM | Oc1nc2c(n3ccnc13)Cc1cc(Cl)ccc1-2 | – |
| 30000 nM | > 100000 nM | O=S(=O)(O)c1ccc2c(c1)Cc1c-2nc(O)c2nccn12 | – |
| 30000 nM | > 100000 nM | Cc1ccc2c(c1)Cc1c-2nc(O)c2nccn12 | – |
| 670 nM | 8400 nM | CCOC(=O)Nc1ccc2c(c1)Cc1c-2nc(O)c2nccn12 | – |
| – | – | O=c1[nH]c2cc(-n3ccnc3)c([N+](=O)[O-])cc2[nH]c1=O [YM-90K] | ED50 ([3]; ip): 15 mg/kg; ED50 ([4]; ip): 12 mg/kg; ED50 [6]: 12 mg/kg; IC50 ([5]; Rattus norvegicus): 260 nM |
| 250 nM | 7800 nM | Oc1nc2c(n3ccnc13)Cc1cc(F)ccc1-2 | – |
| 17000 nM | 100000 nM | Oc1nc2c(n3ccnc13)Cc1c(Cl)cccc1-2 | – |
| 18 nM | 100000 nM | CNC(=O)Nc1ccc2c(c1)Cc1c-2nc(O)c2nccn12 | – |
| 5600 nM | 22000 nM | Nc1ccc2c(c1)Cc1c-2nc(O)c2nccn12 | – |
| 8 nM | 14000 nM | CNC(=O)Nc1ccc2c(c1)C(CC(=O)O)c1c-2nc(O)c2nccn12 (racemic) | ED50 [3]: 0.6 mg/kg; ED50 [4]: 1.8 mg/kg; ED50 [6]: 1 mg/kg; IC50 [5]: 20 nM; ED50 [7]: 2 mg/kg |
| 970 nM | 1000 nM | Oc1nc2c(n3ccnc13)Cc1ccc(F)cc1-2 | – |
| 86 nM | 10000 nM | CCNC(=O)Nc1ccc2c(c1)Cc1c-2nc(O)c2nccn12 | – |
| 3300 nM | 5300 nM | COc1ccc2c(c1)Cc1c-2nc(O)c2nccn12 | – |
| 3250 nM | 10000 nM | CC(=O)Nc1ccc2c(c1)Cc1c-2nc(O)c2nccn12 | – |
| > 100000 nM | 2100 nM | Cc1ccc2c(c1)-c1nc(O)c3nccn3c1C2 | – |
| 300 nM | 2300 nM | CNC(=O)Nc1cccc2c1Cc1c-2nc(O)c2nccn12 | – |
| 900 nM | 100000 nM | Oc1nc2c(n3ccnc13)Cc1c(F)cccc1-2 | – |

| SMILES | IC50 [1] | IC50 [2] | further results |
| --- | --- | --- | --- |
| O=C(NCCc1ccccc1)Nc1ccc2c(c1)Cc1c-2nc(O)c2nccn12 | 130 nM | > 100000 nM | – |
| O=C(Nc1ccccc1)Nc1ccc2c(c1)Cc1c-2nc(O)c2nccn12 | 620 nM | > 100000 nM | – |
| CNC(=O)Nc1ccc2c(c1)/c(=C/C(=O)O)c1c2nc(O)c2nccn21 | 19 nM | 100000 nM | ED50 [3, 8]: 1.6 mg/kg; ED50 [4, 8]: 11 mg/kg; ED50 [6]: 5.6 mg/kg; IC50 ([5]; Rattus norvegicus): 3 nM |
| O=C(Cc1ccccc1)Nc1ccc2c(c1)Cc1c-2nc(O)c2nccn12 | 180 nM | 100000 nM | – |
| O=C(NCc1ccccc1)Nc1ccc2c(c1)Cc1c-2nc(O)c2nccn12 | 110 nM | 100000 nM | – |
| O=C(Nc1ccc2c(c1)Cc1c-2nc(O)c2nccn12)c1ccccc1 | 450 nM | > 100000 nM | – |
